HNF4A DNA FP: change in binding of human HNF4 alpha to DNA | P41235 | HNF4a-FITC DNA binding, fluorescence polarization, 1 h | activity change, % at 10 µM | actives 0.3% (n = 360,000) | AID 1224865; in the data active = activity change above about 30%, passing the limit was not always enough
Rpn11 inh: Rpn11 (human) deubiquitinase inhibition. O00487. human 26S proteasome, Ub4-pepOG fluorescence polarization; 20S core pre-blocked with epoxomicin. inhibition, % at 20 µM. actives 0.59% (n = 360,000). AID 588493;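 active = inhibition at 20 µM, scaled to each plate's controls, above about 33%, limit read from the data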
Target sequence (O00487 whole entry, looked up): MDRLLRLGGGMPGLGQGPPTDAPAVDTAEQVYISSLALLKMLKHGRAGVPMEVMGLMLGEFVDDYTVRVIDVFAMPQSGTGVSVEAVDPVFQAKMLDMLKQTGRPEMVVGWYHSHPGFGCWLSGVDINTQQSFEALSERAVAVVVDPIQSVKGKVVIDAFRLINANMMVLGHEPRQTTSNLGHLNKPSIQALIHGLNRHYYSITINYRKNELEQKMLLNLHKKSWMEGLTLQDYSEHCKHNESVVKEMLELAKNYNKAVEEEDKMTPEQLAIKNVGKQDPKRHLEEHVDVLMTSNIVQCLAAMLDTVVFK
Neddylation inh: cullin neddylation inhibition; inhibition, % at 25 µM; TR-FRET cullin neddylation, biochemical; actives 0.58% (n = 360,000); in the data active = inhibition above about 36%
Tb MetRS inh: blocks T. brucei methionyl-tRNA synthetase activity; purified T. brucei MetRS, ATP depletion, Kinase-Glo luminescence; inhibition, % at 11.9 µM; actives 0.4% (n = 360,000); AID 624268;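 active = inhibition above a per-plate cutoff of the control wells' mean inhibition plus 3 SD, cut at about 5.5% in these data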
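Dosing: 11.9 µM single point; system: parasite MetRS enzyme; technique: luminescence of leftover ATP; times: 15 min enzyme-compound preincubation, 2 h reaction, 10 min detection, 25 °C; replicates: each compound tested once; read-out basis: percent inhibition relative to median high and low control wells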
CSN deneddyl inh: inhibitors of human CSN-mediated cullin deneddylation; Q92905; AID 651999; inhibition, % at 12.5 µM; actives 0.38% (n = 360,000); Purified CSN, SCF-Nedd8-OG deneddylation, fluorescence polarization;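 active = pattern-corrected inhibition above about 35%, with an unprinted fluorescence ratio check between 0.5 and 1.5, limit read from the data, passing the limit was not always enough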
Target sequence (Q92905 whole entry, looked up, one chain of several): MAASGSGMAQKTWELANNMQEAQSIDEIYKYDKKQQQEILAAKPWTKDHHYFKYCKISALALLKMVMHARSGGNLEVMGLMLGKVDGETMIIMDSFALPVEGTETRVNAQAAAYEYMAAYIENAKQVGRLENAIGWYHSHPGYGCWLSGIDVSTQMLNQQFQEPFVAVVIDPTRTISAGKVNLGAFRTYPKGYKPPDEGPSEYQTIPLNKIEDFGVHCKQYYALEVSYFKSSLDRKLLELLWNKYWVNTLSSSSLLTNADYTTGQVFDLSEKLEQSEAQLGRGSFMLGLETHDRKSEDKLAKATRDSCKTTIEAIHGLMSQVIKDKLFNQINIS
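Assay system: purified human Csn5 enzyme expressed in HEK293T cells; Input: 0.24 nM Csn5 enzyme, final concentration; Reagent: 10 nM SCFSkp2-Nedd8OG; Compound dosing: 12.5 µM single point; Times: reaction 90 min, room temperature; Technique: fluorescence polarization readout.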
PREPL inhibitor: inhibits the human prolyl oligopeptidase-like enzyme; Q4J6C6; inhibition, % at 5.96 µM; AID 2751; actives 0.68% (n = 320,000); recombinant PREPL, fluorescence polarization activity-based probe
PREPL inh cf: human PREPL inhibition, confirmation | shares compounds with PREPL inhibitor | recombinant PREPL, fluorescence polarization activity probe | inhibition, % at 5.96 µM | actives 67% (n = 2,000) | AID 2803
A number is an active result; – = inactive; · = no result shown. Hits are enriched below; roughly 2.4% of the tested compounds scored in any of these assays. Rule as the data show it, unless noted: active = inhibition above about 43%; inactive = the rest.

SMILES	HNF4A DNA FP	Rpn11 inh	Neddylation inh	Tb MetRS inh	CSN deneddyl inh	PREPL inhibitor	others
CCOC(=O)C1(C)CCCN(C(=O)c2ccc3c(c2)CCO3)C1 (centres undefined)	–	–	–	–	–	·
CCN1CCN(c2nc3c(C)cccn3c(=O)c2/C=C(\C#N)C(=O)NCCOC)CC1	–	–	–	–	–	–
O=C(NCCN1CCN(c2ccccc2)CC1)c1cccn2c(=O)c3ccccc3nc12	–	–	–	–	–	–
CSc1ccc(/C=C/C(=O)OCC(=O)NCC2CCCO2)cc1 (centres undefined)	–	–	66	–	–	–
CCOc1cc(C#N)c(NC(=O)Cn2nnc3ccccc32)cc1OCC	34	–	–	–	–	–
Cc1ccnc(NC(=O)C(C)N2C(=O)c3ccccc3S2(=O)=O)c1 (centres undefined)	–	–	–	–	–	–
CCOc1ccc2nc3cc(NCc4ccc(OC)cc4)ccc3c(N)c2c1	–	–	·	–	–	102	PREPL inh cf=79
CCc1noc(C)c1C(=O)Nc1nc(-c2ccccc2)c(C(C)=O)s1	–	–	–	–	–	80	PREPL inh cf=–
Cc1cccc(C(=O)OCC(=O)NCc2cccs2)c1	–	–	–	–	–	–
O=C(Nc1ccc(Cl)c(Cl)c1)N[C@@H]1CC[C@@H](CCn2cc(C3CCCCC3)nn2)O[C@@H]1CO	–	·	–	–	–	·
Cc1cc(N/N=C/c2ccc(O)cc2)c2cccc(C)c2n1	–	–	–	–	–	59.2	PREPL inh cf=55.8
CCN1C(=O)C(CC(=O)Nc2ccc(OC)cc2)N(CCN2CCOCC2)C1=S (centres undefined)	–	–	–	–	–	–
Cc1cc(-c2csc(N)n2)c(C)n1C	–	–	–	–	–	52	PREPL inh cf=–
CCOc1ccc(Nc2nc(NCC3CCCO3)c3ccccc3n2)cc1 (centres undefined)	–	–	–	–	–	59.3	PREPL inh cf=56.3
Cc1cc(C)cc(N(CC(=O)Nc2cc(C)ccc2C)S(=O)(=O)c2c(C)[nH]c(=O)[nH]c2=O)c1	–	–	–	–	–	–
CCCOc1ccc(-c2c(C(=O)N/N=C(\C)c3cccnc3)nnn2-c2nonc2N)cc1	–	–	–	–	–	–
Cc1cccc(C2CC(c3ccc(Cl)cc3)Nc3nc(N)nn32)c1 (centres undefined)	–	–	–	–	–	52	PREPL inh cf=52
Cc1cc(C)cc(C(=O)NCC(=O)N2CCC(C(N)=O)CC2)c1	–	–	–	–	–	–
COC(=O)c1csc(-c2ccc(CO)o2)n1	–	–	–	–	–	·
CC(=O)Oc1cc2cccc(OC(C)=O)c(=O)c2c(OC(C)=O)c1OC(C)=O	–	–	–	–	–	63	PREPL inh cf=–
COCc1cc(C)nc(Nc2ccccc2C)c1C#N	–	–	–	–	–	–
c1ccc(CSc2nnc(NC3=NCCCCC3)s2)cc1	–	–	–	–	–	–
O=C(COC(=O)/C=C/c1ccc(Cl)cc1)Nc1cccc(S(=O)(=O)NC2=NCCCCC2)c1	–	–	–	–	–	44	PREPL inh cf=–
COc1ccc(C(=O)c2sc3nc(-c4ccccc4)ccc3c2N)cc1OC	69	–	–	–	–	–
CCOC(=O)c1ccc(-n2c(CCC(=O)O)ccc2-c2ccc(F)cc2)cc1	–	–	–	–	42	–
SMILES	HNF4A DNA FP	Rpn11 inh	Neddylation inh	Tb MetRS inh	CSN deneddyl inh	PREPL inhibitor	others
O=c1cc(-c2ccc(O)c(O)c2)oc2cc(O[C@@H]3O[C@H](CO)[C@@H](O)[C@H](O)[C@H]3O)cc(O)c12	–	–	–	–	–	73	PREPL inh cf=60
COc1ccc(-n2ncc3c(N4CCCCC4)ncnc32)cc1	–	–	38	–	–	–
Cc1cccc(C2CC(c3ccc(F)cc3)Nc3nc(N)nn32)c1 (centres undefined)	–	–	–	–	–	51	PREPL inh cf=55
CCCCc1c(-c2cccc(Cl)c2)ncn1CCc1ccccc1OC	–	·	–	–	–	·
Nc1ccc(OCCCc2c(N)nc(N)nc2N)cc1	–	81	–	–	–	52
CCS(=O)(=O)Nc1ccc(-c2nnc(SCC(=O)OC)o2)cc1	–	–	–	–	–	–
N#C/C(=C\c1ccncc1)c1nc2c(s1)CCCC2	–	–	57	–	–	–
Cc1cc(/C=C2/SC(=O)NC2=O)c(C)n1-c1ccc(N2CCOCC2)cc1	–	–	–	–	–	–
S=C(NCCCN1CCOCC1)N1CCN(c2nc(-c3ccc(Cl)cc3)cs2)CC1	–	–	–	–	–	44	PREPL inh cf=43
COc1ccc(CNC[C@H]2O[C@@H](n3ccc(=O)[nH]c3=O)[C@H](O)[C@@H]2O)cc1OC	–	–	–	–	–	·
CC(=O)c1ccc(-c2ccc(C(=O)N3CCN(c4ccc(F)cc4)CC3)o2)cc1	–	–	–	–	–	–
CCOc1ccccc1NC(=O)CCNC(=O)N1CC(=O)Nc2ccccc21	–	–	–	–	–	·
CC(C)CN1CCC1(C)C(=O)Nc1cccc(C#N)c1 (centres undefined)	–	–	–	–	–	·
Cc1cc(C)c2nc(C)cc(N/N=C/c3ccc(O)cc3)c2c1	–	–	–	–	–	71.7	PREPL inh cf=68.4
O=C(O)c1ccccc1NS(=O)(=O)c1ccc(NN=Cc2ccccc2F)c([N+](=O)[O-])c1	–	–	–	–	–	55	PREPL inh cf=56
C[C@@H]1CN([C@H](C)CO)C(=O)c2cc(Br)cnc2O[C@@H]1CN(C)Cc1ccc(F)cc1	–	–	–	–	–	·
CCCCCC(=O)N/N=C/c1ccc(N(C)C)cc1	–	–	42	–	–	–
O=[N+]([O-])c1ccc(N/N=C/c2ccc(O)c(O)c2O)c(S(=O)(=O)N2CCOCC2)c1	–	–	–	–	–	·
N=c1c(C(=O)NCCN2CCOCC2)cc2c(=O)n3ccccc3nc2n1CCCN1CCOCC1	–	–	·	–	–	–
CN(C)c1ccc(C(CN)c2c[nH]c3ccccc23)cc1 (centres undefined)	–	–	–	–	–	61.1	PREPL inh cf=57.2
Cc1cc2nc(-c3ccc(=O)[nH]c3)n(Cc3ccccc3)c2cc1C	–	–	–	–	–	–
CCOc1ccc(Nc2c3ccccc3nc3ccccc23)cc1	–	–	–	–	–	55.8	PREPL inh cf=59.6
CCOC(=O)C1CCCN(C(=O)c2cc3cc4ccc(OC)cc4nc3o2)C1 (centres undefined)	–	–	·	–	–	–
Cc1ccc2c(c1)c1c3n2CCN(CC(O)CNC(C)C)C3CCC1 (centres undefined)	–	–	–	–	–	44	PREPL inh cf=–
CN(C)C(=O)CSc1ncccc1-c1nc2ccccc2[nH]1	–	–	–	–	–	–
CCCSc1nc2sc3c(c2c(=O)[nH]1)CCN(Cc1ccccc1)C3	–	65	–	–	–	–
CCOC(=O)[C@]12CCCC=C1N(Cc1ccco1)C(=O)[C@H](CC(=O)NCc1ccccc1)C2	–	·	–	–	–	·
Cc1cccc(OCc2nnc(SCC(=O)NCc3ccc4c(c3)OCO4)o2)c1	–	–	–	–	–	·
